In brackets after ≈: the same amount, converted by molar mass. Activity calls are given as the source filed them. No cut-off for these calls is given here.
Assays:
MDA-MB-435 = assay: Cytotoxicity against human MDA-MB-435 cells; assay type: functional, cell-based
[1] = Antiinflammatory activity in rat neonatal brain microglia cells assessed as phorbol 12-myristate 13-acetate-stimulated superoxide release; assay type: functional, cell-based
In short: (§1)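 Rat neonatal brain microglia, 2 × 10^5 cells per well, primed with E. coli LPS (0.3 ng/mL) for 17 h at 35.9 °C in 5% CO2. Cells were washed with HBSS, exposed to compounds (0.1–10 µM) or DMSO vehicle for 15 min, then stimulated with PMA (1 µM) for 70 min. O2-, TXB2 and LDH release were measured, duplicates, two independent experiments. IC50 for O2- and TXB2. LDH50 is the concentration giving 50% of the LDH release seen with 0.1% Triton X-100.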

[2] = Cytotoxicity against human macrophages after 48 hrs by MTT assay; assay type: cell-based, Macrophage
Leishmania chagasi [3] = assay: Antileishmanial activity against Leishmania chagasi promastigotes infected in hamster after 48 hrs by MTT assay; assay type: functional, organism-based
In short: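 Promastigotes maintained in M-199 with 10% calf serum and 0.25% hemin at 24 °C, seeded at 1 × 10^6 cells/well. Incubated with 0.488–500 µg/mL for 48 h at 24 °C, pentamidine as standard. Viability by MTT at 570 nm.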

SF-295 = assay: Cytotoxicity against human SF295 cells; assay type: functional, cell-based
[4] = Selectivity index, ratio of mouse peritoneal macrophages to Antitrypanosomal activity against Trypanosoma cruzi Y
[5] = Selectivity index, ratio of IC50 for human macrophages to IC50 for antileishmanial activity against Leishmania chagasi intracellular amastigotes; assay type: functional
In short: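 Ratio of macrophage cytotoxicity IC50 (MTT, 48 h) to IC50 against L. chagasi intracellular amastigotes.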

[6] = Antiinflammatory activity in rat neonatal brain microglia cells assessed as drug level causing 50% LDH release; assay type: functional, cell-based; in short: as §1
HL-60 = assay: Cytotoxicity against human HL60 cells; assay type: functional, cell-based
[7] = Toxicity in BALB/c mouse erythrocytes assessed as hemolysis at 6.25 ug/ml after 2 hrs; assay type: cell-based, Erythrocyte; conditions: read-out: Activity
In short: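 A 3% suspension of BALB/c mouse erythrocytes incubated with compounds for 2 h at 25 °C. Supernatant absorbance read at 550 nm.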

Leishmania chagasi [8] = assay: Antileishmanial activity against Leishmania chagasi intracellular amastigotes infected in hamster macrophages after 48 hrs […]; assay type: functional, organism-based
In short: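 Intracellular amastigotes tested in infected macrophages, with pentavalent antimony as standard. Amastigotes were obtained from hamster spleens 60–70 days postinfection. Parasite burden was scored as the mean number of amastigotes per macrophage over 500 cells. Result expressed as IC50.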

HCT-8 = assay: Cytotoxicity against human HCT8 cells; assay type: functional, cell-based
Trypanosoma cruzi = assay: Antitrypanosomal activity against Trypanosoma cruzi Y infected in […] LLC-MK2 cells after 24 hrs by MTT assay; assay type: functional, organism-based; conditions: LLC-MK2, 24 h
In short: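 Free trypomastigotes (Y strain) from LLC-MK2 cultures, seeded at 1 × 10^6 cells/well. Incubated up to 100 µg/mL for 24 h at 37 °C in 5% CO2, benznidazole as standard. Viability by MTT conversion, formazan extracted with 10% SDS for 18 h at 24 °C. IC50 in µg/mL.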

[9] = Antiinflammatory activity in rat neonatal brain microglia cells assessed as phorbol 12-myristate 13-acetate-stimulated thromboxane B2 release; assay type: functional, cell-based; in short: as §1
Leishmania chagasi [10] = assay: Induction of morphological changes in Leishmania chagasi promastigotes assessed as nuclear destruction with chromatin decondensation at 17 ug/ml after 5 hrs by electron microscopy; assay type: functional, organism-based
In short: (§2)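 Promastigotes (kept in M-199 with 10% calf serum and 0.25% hemin at 24 °C) incubated with compound at 17 µg/mL at 24 °C for 0, 1, 3, 5 or 7 h. Cells then processed for transmission electron microscopy and compared with an untreated control for ultrastructural changes.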

Macrophage = assay: Induction of nitric oxide in BALB/c mouse peritoneal macrophages at 4 ug/mL after 24 hrs by griess assay; assay type: functional, cell-based
In short: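 Peritoneal macrophages incubated 24 h at 37 °C with compound at 4 µg/mL. LPS at 50 µg/mL served as the internal activation control. NO measured by Griess reaction, absorbance at 540 nm.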

Leishmania chagasi [11] = assay: Induction of morphological changes in Leishmania chagasi promastigotes assessed as mitochondrial swelling at 17 ug/ml after 3 hrs by electron microscopy; assay type: functional, organism-based; in short: as §2
Leishmania chagasi [12] = assay: Induction of morphological changes in Leishmania chagasi promastigotes assessed as flagellar blebs at 17 ug/ml after 3 hrs by electron microscopy; assay type: functional, organism-based; in short: as §2
Leishmania chagasi [13] = assay: Induction of morphological changes in Leishmania chagasi promastigotes assessed as cell membrane detachment at 17 ug/ml after 5 hrs by electron microscopy; assay type: functional, organism-based; in short: as §2
Leishmania chagasi [14] = assay: Induction of morphological changes in Leishmania chagasi promastigotes assessed as nuclear membrane blebs at 17 ug/ml after 5 hrs by electron microscopy; assay type: functional, organism-based; in short: as §2
Leishmania chagasi [15] = assay: Induction of morphological changes in Leishmania chagasi promastigotes assessed as abnormal chromatin at 17 ug/ml after 3 hrs by electron microscopy; assay type: functional, organism-based; in short: as §2
Leishmania chagasi [16] = assay: Induction of morphological changes in Leishmania chagasi promastigotes assessed as increase in vacuoles at 17 ug/ml after 3 hrs by electron microscopy; assay type: functional, organism-based; in short: as §2
[17] = Homo sapiens, Macrophage, 48 h, read-out: IC50
[18] = Leishmania chagasi, 48 h, read-out: IC50

Row | Molecule | IC50 [1] [µM] | IC50 [6] [µM] | IC50 (Trypanosoma cruzi) [µg/mL] | IC50 [9] [µM] | IC50 (MDA-MB-435) [µg/mL] | IC50 [2, 17] [µg/mL] | IC50 (Leishmania chagasi [3]) [µg/mL] | IC50 (SF-295) [µg/mL] | Selectivity index [4] | Selectivity index [5] | IC50 (HL-60) [µg/mL] | hemolysis at 2 h, 6.25 ug/ml [7] [%] | IC50 (Leishmania chagasi [8]; [18]) [µg/mL] | IC50 (HCT-8) [µg/mL] | further results
1 | CC/C=C/[C@H](CC)C[C@]1(CC)C=C(CC)/C(=C/C(=O)OC)O1 | > 10 | > 10 | 16.5 (≈ 53.8 µM) | > 10 | 9.6 (≈ 31.3 µM) | 30.2 (≈ 98.5 µM) | 8.5 (≈ 27.7 µM) | 11.4 (≈ 37.2 µM) | 1.8 | 18.6 | 8.6 (≈ 28.1 µM) | 7.24 | 1.6 (≈ 5.22 µM) | 7.2 (≈ 23.5 µM) | 
2 | CCCC[C@H](CC)C[C@]1(CC)C=C(CC)/C(=C\C(=O)OC)O1 | > 10 | > 10 | 31.6 (≈ 102 µM) | > 10 | 6.5 (≈ 21.1 µM) | 31.6 (≈ 102 µM) | 3.9 (≈ 12.6 µM) | 16.8 (≈ 54.5 µM) | 1 | 9.2 | 15.2 (≈ 49.3 µM) | 0 | 3.4 (≈ 11 µM) | 8 (≈ 25.9 µM) | 
3 | N=C(N)c1ccc(OCCCCCOc2ccc(C(=N)N)cc2)cc1 [PENTAMIDINE] |  |  |  |  |  | 8.7 (≈ 25.6 µM) | 0.1 (≈ 0.294 µM) |  |  |  |  |  |  |  | 
4 | CC/C=C/[C@H](CC)C/C(=C/[C@@]1(CC)C[C@H](CC)[C@H](CC(=O)O)OO1)CC [PLAKORTIDE N] | > 10 | > 10 | 2.3 (≈ 6.27 µM) | 0.93 |  | 16.6 (≈ 45.3 µM) | 1.9 (≈ 5.18 µM) |  | 7.1 | 31.7 |  | 0 | 0.5 (≈ 1.36 µM) |  | Activity (Leishmania chagasi [10]): Active; Activity (Macrophage): inactive; Activity (Leishmania chagasi [11]): Active; Activity (Leishmania chagasi [12]): Active; Activity (Leishmania chagasi [13]): Active; Activity (Leishmania chagasi [14]): Active; Activity (Leishmania chagasi [15]): Active; Activity (Leishmania chagasi [16]): Active
5 | CC/C=C/[C@H](CC)C[C@@]1(C)C[C@@H](CC)[C@@H](CC(=O)OC)OO1 [PLAKORTIN] | > 1 | > 10 |  | > 1 | 10.4 (≈ 33.3 µM) | 4.7 (≈ 15 µM) | 6 (≈ 19.2 µM) | 9.8 (≈ 31.4 µM) |  |  | 13.3 (≈ 42.6 µM) | 0 |  | 3 (≈ 9.6 µM) | 
6 | MEGLUMINE ANTIMONATE |  |  |  |  |  |  |  |  |  |  |  |  |  |  | IC50 ([2]; macrophage): > 1000 µg/mL; IC50 (Leishmania chagasi [8]): 21 µg/mL

Further lines, with some results ahead:

Row | IC50 [1] [µM] | IC50 [6] [µM] | IC50 (Trypanosoma cruzi) [µg/mL] | IC50 [9] [µM] | Molecule | IC50 (MDA-MB-435) [µg/mL] | IC50 [2, 17] [µg/mL] | IC50 (Leishmania chagasi [3]) [µg/mL] | IC50 (SF-295) [µg/mL] | Selectivity index [4] | Selectivity index [5] | IC50 (HL-60) [µg/mL] | hemolysis at 2 h, 6.25 ug/ml [7] [%] | IC50 (Leishmania chagasi [8]; [18]) [µg/mL] | IC50 (HCT-8) [µg/mL] | further results
7 |  |  | 36.3 (≈ 139 µM) |  | O=C(Cn1ccnc1[N+](=O)[O-])NCc1ccccc1 [BENZNIDAZOLE] |  |  |  |  |  |  |  |  |  |  | 
8 | > 10 | > 10 | 25.7 (≈ 87.9 µM) | > 10 | CC/C=C/[C@H](CC)C[C@]1(C)C=C(CC)/C(=C/C(=O)OC)O1 [SPONGOSORITIN A] | > 25 | 29.8 (≈ 102 µM) | 2.5 (≈ 8.55 µM) | > 25 | 1.15 | 9.6 | > 25 | 1.8 | 3.1 (≈ 10.6 µM) | > 25 | 

— ChEMBL document CHEMBL1144707, “Antiparasitic, antineuroinflammatory, and cytotoxic polyketides from the marine sponge Plakortis angulospiculatus collected in Brazil” (J Nat Prod, 2008)
